Results: ChEMBL document CHEMBL3286131, “Design, synthesis and systematic evaluation of cytotoxic 3-heteroarylisoquinolinamines as topoisomerases inhibitors” (Eur J Med Chem, 2014)
Values joined by “and” are separate entries in the source; they are usually repeats but may differ in a detail not shown here. Equal entries are not always repeated.

Columns and labels:
[1] = Cytotoxicity against human MCF10A cells after 2 days; format: cell-based, MCF-10A
Summary of the method: (§1)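 Cells seeded at 2-4 × 10^4 per well in medium with 10% FBS and incubated overnight at 37 °C, 5% CO2. Graded compound concentrations added on day 2. CCK-8 reagent added on day 4 for a further 4 h, absorbance read at 450 nm. IC50 from a four-parameter logistic fit; mean ± S.D. of three experiments run in triplicate.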

[2] = Cytotoxicity against human HCT15 cells after 2 days; format: functional, cell-based, HCT-15; summary of the method: as §1
[3] = system: DU-145; assay: Cytotoxicity against human DU145 cells after 2 days; format: functional, cell-based; summary of the method: as §1
[4] = system: T47D; assay: Cytotoxicity against human T47D cells after 2 days; format: functional, cell-based; summary of the method: as §1
[5] = biological target: DNA topoisomerase 2-alpha (Homo sapiens) (UniProt P11388); assay: Inhibition of human DNA topoisomerase-2a-mediated relaxation of supercoiled DNA pBR322 at 100 uM after 4 hrs using ethidium bromide staining by agarose gel electrophoresis analysis
Chain of DNA topoisomerase 2-alpha (Homo sapiens) (P11388 whole entry): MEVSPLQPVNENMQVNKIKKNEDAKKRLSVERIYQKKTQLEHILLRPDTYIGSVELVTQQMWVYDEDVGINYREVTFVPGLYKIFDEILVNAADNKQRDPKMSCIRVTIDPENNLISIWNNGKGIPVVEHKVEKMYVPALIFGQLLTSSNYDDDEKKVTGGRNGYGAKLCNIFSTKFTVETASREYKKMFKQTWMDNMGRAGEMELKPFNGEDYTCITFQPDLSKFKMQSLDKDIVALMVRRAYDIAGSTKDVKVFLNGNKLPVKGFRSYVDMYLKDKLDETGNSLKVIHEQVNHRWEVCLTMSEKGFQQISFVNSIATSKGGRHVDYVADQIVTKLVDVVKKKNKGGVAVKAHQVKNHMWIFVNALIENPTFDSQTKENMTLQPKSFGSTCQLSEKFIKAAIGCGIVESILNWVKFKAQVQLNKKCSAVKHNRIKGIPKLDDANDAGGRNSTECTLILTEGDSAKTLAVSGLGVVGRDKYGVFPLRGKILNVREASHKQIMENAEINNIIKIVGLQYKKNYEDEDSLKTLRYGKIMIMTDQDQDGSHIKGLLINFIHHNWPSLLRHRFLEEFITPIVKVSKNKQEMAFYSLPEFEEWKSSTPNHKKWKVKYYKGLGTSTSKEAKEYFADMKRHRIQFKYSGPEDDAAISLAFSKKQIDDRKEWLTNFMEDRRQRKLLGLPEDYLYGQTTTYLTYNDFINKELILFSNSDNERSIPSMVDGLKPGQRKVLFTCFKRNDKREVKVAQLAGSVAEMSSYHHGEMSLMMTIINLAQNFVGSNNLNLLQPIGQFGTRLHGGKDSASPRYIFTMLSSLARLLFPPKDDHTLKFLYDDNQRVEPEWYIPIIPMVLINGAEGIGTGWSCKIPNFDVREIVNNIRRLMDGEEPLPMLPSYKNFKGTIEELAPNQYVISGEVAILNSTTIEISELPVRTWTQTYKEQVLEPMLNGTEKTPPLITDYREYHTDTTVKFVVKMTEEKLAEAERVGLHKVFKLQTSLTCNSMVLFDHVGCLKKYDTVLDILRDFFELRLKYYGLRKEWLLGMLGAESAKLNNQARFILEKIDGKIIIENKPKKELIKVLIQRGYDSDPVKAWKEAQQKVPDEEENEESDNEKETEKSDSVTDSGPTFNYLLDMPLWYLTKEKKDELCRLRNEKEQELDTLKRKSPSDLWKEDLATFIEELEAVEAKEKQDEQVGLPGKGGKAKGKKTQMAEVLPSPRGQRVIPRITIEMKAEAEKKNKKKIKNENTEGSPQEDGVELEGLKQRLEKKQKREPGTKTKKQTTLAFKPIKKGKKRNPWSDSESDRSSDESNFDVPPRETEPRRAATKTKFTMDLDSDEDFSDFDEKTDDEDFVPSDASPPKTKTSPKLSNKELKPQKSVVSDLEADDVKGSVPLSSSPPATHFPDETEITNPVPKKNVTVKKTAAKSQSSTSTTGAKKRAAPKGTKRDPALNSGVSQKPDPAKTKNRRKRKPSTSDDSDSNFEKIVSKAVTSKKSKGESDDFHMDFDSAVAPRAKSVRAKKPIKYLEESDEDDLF
Summary of the method: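 Supercoiled pBR322 (200 ng) incubated with human topo IIα (1 unit) ± compound for 30 min at 30 °C. Buffer: 10 mM Tris-HCl pH 7.9, 50 mM NaCl, 50 mM KCl, 5 mM MgCl2, 1 mM EDTA, 1 mM ATP, BSA. Stopped with EDTA. 1% agarose gel run at 25 V for 4 h in TAE, ethidium bromide stain, supercoiled DNA quantified by UV imaging.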

[6] = biological target: T1, DNA topoisomerase 1 (Homo sapiens) (UniProt P11387); assay: Inhibition of recombinant human DNA topoisomerase-1-mediated relaxation of supercoiled DNA pBR322 at 100 uM after 7 hrs using ethidium bromide staining by agarose gel electrophoresis analysis
T1 sequence (whole entry): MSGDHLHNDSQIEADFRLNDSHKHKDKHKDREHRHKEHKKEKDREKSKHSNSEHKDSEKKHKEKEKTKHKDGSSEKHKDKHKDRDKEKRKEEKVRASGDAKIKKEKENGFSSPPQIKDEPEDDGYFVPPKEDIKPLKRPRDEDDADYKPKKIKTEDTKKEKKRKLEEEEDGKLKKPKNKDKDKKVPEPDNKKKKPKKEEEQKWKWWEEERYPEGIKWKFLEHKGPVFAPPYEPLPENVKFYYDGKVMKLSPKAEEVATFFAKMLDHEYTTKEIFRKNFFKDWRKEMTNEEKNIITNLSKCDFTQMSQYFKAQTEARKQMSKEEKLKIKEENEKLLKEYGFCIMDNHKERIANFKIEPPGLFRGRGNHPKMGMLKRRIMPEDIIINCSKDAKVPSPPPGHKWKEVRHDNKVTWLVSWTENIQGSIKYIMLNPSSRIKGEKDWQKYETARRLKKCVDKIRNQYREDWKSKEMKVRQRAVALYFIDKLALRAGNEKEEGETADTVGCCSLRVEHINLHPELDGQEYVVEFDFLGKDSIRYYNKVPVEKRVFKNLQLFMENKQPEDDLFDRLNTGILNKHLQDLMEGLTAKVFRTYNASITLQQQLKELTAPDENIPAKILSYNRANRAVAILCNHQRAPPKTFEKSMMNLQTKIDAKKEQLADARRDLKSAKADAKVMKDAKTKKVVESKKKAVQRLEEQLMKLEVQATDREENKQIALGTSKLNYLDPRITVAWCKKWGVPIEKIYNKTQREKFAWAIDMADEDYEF
Summary of the method: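 pBR322 (100 ng) incubated with recombinant human topo I (0.4 units) ± compound for 30 min at 37 °C. Buffer: 10 mM Tris-HCl pH 7.9, 150 mM NaCl, 0.1% BSA, 1 mM spermidine, 5% glycerol. Quenched with sarcosyl stop solution. 1% agarose gel run at 15 V for 7 h in TAE, ethidium bromide stain, supercoiled DNA quantified under UV.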

[7] = system: HeLa; assay: Cell cycle arrest in human HeLa cells assessed as accumulation at G2/M phase phase at 25 uM after 24 hrs using […] by flow cytometry analysis relative to control; format: functional
Summary of the method: (§2)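 HeLa cells exposed to graded compound concentrations for 24 h, harvested by centrifugation, PBS-washed twice, fixed overnight on ice in 70% ethanol. Stained with 10 μg/mL propidium iodide plus 0.5 mg/mL RNase and 0.1% Triton X-100 in PBS, 30 min at 37 °C in the dark. Flow cytometry gates: sub-G0/G1, G0/G1, S, G2/M.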

[8] = system: HeLa; assay: Cell cycle arrest in human HeLa cells assessed as accumulation at G0/G1 phase phase at 10 uM after 24 hrs using ethidium bromide staining by flow cytometry analysis relative to control; format: functional; conditions: in the assay text read “propidium iodide staining” for “ethidium bromide staining”; summary of the method: as §2
[9] = system: HeLa; assay: Cell cycle arrest in human HeLa cells assessed as accumulation at S phase phase at 10 uM after 24 hrs using ethidium bromide staining by flow cytometry analysis relative to control; format: functional; conditions: in the assay text read “propidium iodide staining” for “ethidium bromide staining”; summary of the method: as §2
[10] = system: HeLa; assay: Cell cycle arrest in human HeLa cells assessed as accumulation at S phase phase at 5 uM after 24 hrs using ethidium bromide staining by flow cytometry analysis relative to control; format: functional; conditions: in the assay text read “propidium iodide staining” for “ethidium bromide staining”; summary of the method: as §2
[11] = system: HeLa; assay: Cell cycle arrest in human HeLa cells assessed as accumulation at S phase phase at 50 uM after 24 hrs using […] by flow cytometry analysis relative to control; format: functional; summary of the method: as §2
[12] = system: HeLa; assay: Cell cycle arrest in human HeLa cells assessed as accumulation at G0/G1 phase phase at 50 uM after 24 hrs using […] by flow cytometry analysis relative to control; format: functional; summary of the method: as §2
[13] = system: HeLa; assay: Cell cycle arrest in human HeLa cells assessed as accumulation at G2/M phase phase at 50 uM after 24 hrs using […] by flow cytometry analysis relative to control; format: functional; summary of the method: as §2
[14] = system: HeLa; assay: Cell cycle arrest in human HeLa cells assessed as accumulation at G2/M phase phase at 5 uM after 24 hrs using ethidium bromide staining by flow cytometry analysis relative to control; format: functional; conditions: in the assay text read “propidium iodide staining” for “ethidium bromide staining”; summary of the method: as §2
[15] = system: HeLa; assay: Cell cycle arrest in human HeLa cells assessed as accumulation at S phase phase at 25 uM after 24 hrs using […] by flow cytometry analysis relative to control; format: functional; summary of the method: as §2
[16] = system: HeLa; assay: Cell cycle arrest in human HeLa cells assessed as accumulation at G0/G1 phase phase at 25 uM after 24 hrs using […] by flow cytometry analysis relative to control; format: functional; summary of the method: as §2
[17] = system: HeLa; assay: Cell cycle arrest in human HeLa cells assessed as accumulation at sub-G0/G1 phase at 25 uM after 24 hrs using […] by flow cytometry analysis relative to control; format: functional; summary of the method: as §2
[18] = system: HeLa; assay: Cell cycle arrest in human HeLa cells assessed as accumulation at sub-G0/G1 phase at 50 uM after 24 hrs using […] by flow cytometry analysis relative to control; format: functional; summary of the method: as §2
[19] = system: HeLa; assay: Cell cycle arrest in human HeLa cells assessed as accumulation at sub-G0/G1 phase at 10 uM after 24 hrs using ethidium bromide staining by flow cytometry analysis relative to control; format: functional; conditions: in the assay text read “propidium iodide staining” for “ethidium bromide staining”; summary of the method: as §2
[20] = system: HeLa; assay: Cell cycle arrest in human HeLa cells assessed as accumulation at G2/M phase phase at 10 uM after 24 hrs using ethidium bromide staining by flow cytometry analysis relative to control; format: functional; conditions: in the assay text read “propidium iodide staining” for “ethidium bromide staining”; summary of the method: as §2
[21] = system: HeLa; assay: Cell cycle arrest in human HeLa cells assessed as accumulation at G0/G1 phase phase at 5 uM after 24 hrs using ethidium bromide staining by flow cytometry analysis relative to control; format: functional; conditions: in the assay text read “propidium iodide staining” for “ethidium bromide staining”; summary of the method: as §2

| SMILES | IC50 ([1]; Homo sapiens, MCF-10A, 48 h) [µM] | IC50 ([3]; Homo sapiens, DU-145, 48 h) [µM] | IC50 ([4]; Homo sapiens, T47D, 48 h) [µM] | IC50 ([2]; hct-15) [µM] | IC50 ([4]; t47d) [µM] | other results |
| --- | --- | --- | --- | --- | --- | --- |
| CC[C@@]1(O)C(=O)OCc2c1cc1n(c2=O)Cc2cc3ccccc3nc2-1 [CAMPTOTHECIN] | 0.27 | 4.01 | 0.28 | – | – | IC50 ([2]; Homo sapiens, HCT-15, 48 h): 10.1 µM |
| Cc1ccc2cc(-c3cccs3)nc(N3CCCN(C)CC3)c2c1 | 20.6 | 14.7 | 1.32 | – | – | IC50 ([2]; Homo sapiens, HCT-15, 48 h): 1.5 µM; inhibition [5]: 8%; inhibition [6]: 18.3% |
| CN1CCN(c2nc(-c3cccs3)cc3ccccc23)CC1 [listing 1 of 3 here] | – | – | – | – | – | inhibition [5]: 0%; inhibition [6]: 80.8% and 97.5% |
| c1csc(-c2cc3ccccc3c(N3CCCCC3)n2)c1 [listing 1 of 2 here] | – | – | – | 1.04 | 7.26 | – |
| Cc1ccc2cc(-c3cccs3)nc(N3CCOCC3)c2c1 | 35.6 | 47.3 | 6.38 | – | – | IC50 ([2]; Homo sapiens, HCT-15, 48 h): 7.58 µM |
| CN1CCN(c2nc(-c3cccs3)cc3ccccc23)CC1 [listing 2 of 3 here] | – | – | – | 7.9 | 16.1 | IC50 ([1]; mcf-10a): 38.8 µM; IC50 ([3]; du-145): 44.5 µM |
| CCN1CCN(c2nc(-c3cccs3)cc3ccccc23)CC1 | – | – | – | – | – | inhibition [5]: 3.2% and 9.1%; inhibition [6]: 2.6% and 15% |
| CCN1CCN(c2nc(-c3cccs3)cc3ccc(C)cc23)CC1 | – | 29.4 | – | 3.63 | 4.15 | IC50 ([1]; mcf-10a): 43.1 µM |
| CN1CCN(c2nc(-c3cccs3)cc3ccccc23)CC1 [listing 3 of 3 here] | – | 40.2 | 15.4 | 2.44 | – | IC50 ([1]; mcf-10a): 18.1 µM |
| Cl.Nc1nc(-c2cccs2)cc2ccccc12 | – | – | – | 24.4 | 17.5 | Activity [7]: 11.42%; Activity [8]: 64.43%; Activity [9]: 9.55%; Activity [10]: 7.76%; Activity [11]: 10.09%; Activity [12]: 52.6%; Activity [13]: 22.37%; Activity [14]: 16.08%; Activity [15]: 13.82%; Activity [16]: 56.01%; Activity [17]: 5.22%; Activity [18]: 6.54%; Activity [19]: 6.6%; Activity [20]: 13.67%; Activity [21]: 63.67% |
| Cc1ccc2c(N3CCN(C)CC3)nc(-c3cccs3)cc2c1 [listing 1 of 2 here] | – | – | – | – | – | inhibition [5]: 0%; inhibition [6]: 5.1% and 11.2% |
| c1csc(-c2cc3ccccc3c(N3CCCCC3)n2)c1 [listing 2 of 2 here] | > 50 | > 50 | – | 3.61 | 3.22 | – |
| Cc1ccc2cc(-c3cccs3)nc(N3CCCCC3)c2c1 | > 50 | > 50 | – | 3.74 | 7.38 | – |
| c1csc(-c2cc3ccccc3c(N3CCOCC3)n2)c1 [listing 1 of 2 here] | – | 47 | 14.8 | – | – | IC50 ([2]; Homo sapiens, HCT-15, 48 h): 14.7 µM |
| Cc1ccc2c(N3CCN(C)CC3)nc(-c3cccs3)cc2c1 [listing 2 of 2 here] | 13.3 | 33 | 9.35 | 4.37 | – | – |
| c1csc(-c2cc3ccccc3c(N3CCOCC3)n2)c1 [listing 2 of 2 here] | > 50 | – | – | 21.3 | 24.4 | IC50 ([3]; du-145): > 50 µM |
